This is an account of results in ChEMBL document CHEMBL4138228, “Substituted carbamothioic amine-1-carbothioic thioanhydrides as novel trichomonicidal fungicides: Design, synthesis, and biology” (Eur J Med Chem, 2018).

The structures appear in SMILES notation. Converted amounts (≈) assume the structure as drawn. Bounds are passed on as bounds.

The subject of data set [1] is Candida albicans. As to the kind of experiment: Antifungal activity against Candida albicans ATCC 66027 after 48 hrs by broth microdilution method. The conditions noted are these: ATCC 66027, 48 h. Type of data set: functional. In short, it runs like this: (§1)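 Broth microdilution per NCCLS guidelines in MOPS-buffered RPMI 1640; starting inoculum 1-5 x 10^3 CFU/mL; plates incubated at 35 °C; MIC recorded after 48 h; fluconazole as reference; experiments repeated three times.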
For orientation: Broth dilution looks for growth in wells or tubes with falling amounts of substance.

The next data set relates to Cryptococcus neoformans. As to the kind of experiment: Antifungal activity against Cryptococcus neoformans after 48 hrs by broth microdilution method. Format: functional. In short, it runs like this:
as §1

Data set [2] concerns Trichomonas vaginalis. Kind of data set: Antitrichomonas activity against metronidazole-susceptible Trichomonas vaginalis assessed as decrease in cell viability after 48 hrs by trypan blue exclusion method. Format: functional.
A further data set deals with HeLa. Kind of data set: Cytotoxicity against human HeLa cells after 24 hrs by MTT assay. Format: cell-based. (Formazan colour is commonly taken as a measure of viable cells.)
Data set [3] relates to Candida albicans. As to the kind of experiment: Antifungal activity against Candida albicans ATCC 14053 after 48 hrs by broth microdilution method. Type of data set: functional. Particulars: ATCC 14053, 48 h. The procedure, abridged:
as §1

Data set [4] relates to Candida albicans. Kind of data set: Antifungal activity against Candida albicans ATCC 10231 after 48 hrs by broth microdilution method. Format: functional. Particulars: ATCC 10231, 48 h. The procedure, abridged:
as §1

The subject of the next data set is Candida parapsilosis. Kind of data set: Antifungal activity against Candida parapsilosis ATCC 22019 after 48 hrs by broth microdilution method. Type of data set: functional. The conditions noted are these: Lodderomyces parapsilosis, ATCC 22019, 48 h. In short, it runs like this: as §1
Data set [5] relates to Trichomonas vaginalis. Kind of data set: Antitrichomonas activity against metronidazole-resistant Trichomonas vaginalis CDC085 ATCC 50143 assessed as decrease in cell viability after 48 hrs by trypan blue exclusion method. Particulars: CDC085 ATCC 50143, 48 h. Type of data set: functional.
Data set [6] deals with Candida albicans. As to the kind of experiment: Antifungal activity against Candida albicans MTCC 183 after 48 hrs by broth microdilution method. Type of data set: functional. The conditions noted are these: MTCC 183, 48 h. In short, it runs like this:
as §1

The next data set has as its system Nakaseomyces glabratus. Kind of data set: Antifungal activity against Candida glabrata ATCC 2001 after 48 hrs by broth microdilution method. Format: functional. The conditions noted are these: ATCC 2001, 48 h. The procedure, abridged:
as §1

The test system of data set [7] is Candida albicans. As to the kind of experiment: Antifungal activity against Candida albicans patient isolate after 48 hrs by broth microdilution method. Format: functional. The procedure, abridged:
as §1

Data set [8] has as its system Trichophyton mentagrophytes. As to the kind of experiment: Antifungal activity against Trichophyton mentagrophytes after 48 hrs by broth microdilution method. Format: functional. In short, it runs like this: as §1
A short description of data set [9]: Selectivity index, ratio of IC50 for human HeLa cells to MIC for metronidazole-susceptible Trichomonas vaginalis. Type of data set: toxicity. Particulars: read-out: Selectivity Index.
Data set [10] can be described thus: Selectivity index, ratio of IC50 for human HeLa cells to MIC for metronidazole-resistant Trichomonas vaginalis CDC085 ATCC 50143. Type of data set: toxicity. The conditions noted are these: read-out: Selectivity Index.
Another data set has as its system Sporothrix schenckii. Kind of data set: Antifungal activity against Sporothrix schenckii after 48 hrs by broth microdilution method. Type of data set: functional. In short, it runs like this: as §1
Data set [11] concerns Trichomonas vaginalis. As to the kind of experiment: Potency index, ratio of metronidazole MIC to test compound MIC for metronidazole-resistant Trichomonas vaginalis CDC085 ATCC 50143. Format: functional.

As usually defined, the MIC is the lowest concentration that inhibits growth of the organism. Usually IC50 stands for the point on the concentration scale where inhibition reaches its midpoint. Consider `CSC(=S)N1CCN(C(=S)SC(=S)N(C)C)CC1`, for which the minimal inhibitory concentration (MIC) in the data set with Candida albicans [1] was greater than 147 µM; in the data set on Cryptococcus neoformans, greater than 147 µM; with Trichomonas vaginalis [2], 294 µM (≈ 99.9 µg/mL); against Candida albicans [3], greater than 147 µM; against Candida albicans [4] it was greater than 147 µM; with Candida parapsilosis, 36.8 µM (≈ 12.5 µg/mL). For the same molecule, the minimal inhibitory concentration (MIC) in the data set with Trichomonas vaginalis [5] was 735 µM (≈ 250 µg/mL); in the data set with Candida albicans [6] it was greater than 147 µM; with Nakaseomyces glabratus it was greater than 147 µM; with Candida albicans [7] it was greater than 147 µM; in data set [8], 147 µM (≈ 49.9 µg/mL); against Sporothrix schenckii, 147 µM (≈ 49.9 µg/mL). In addition, the concentration for half-maximal inhibition (IC50) in the data set with HeLa is greater than 5 mM. The results for the selectivity ratio in [9] and in data set [10] were greater than 17 and greater than 7, respectively.

Turning to `CN(C)C(=S)SC(=S)N(C)C` [BIS(DIMETHYLAMINETHIOCARBONYL)MONOSULFIDE], the MIC stood at 60.1 µM (≈ 12.5 µg/mL) against Candida albicans [1]; 240 µM (≈ 50.1 µg/mL) against Cryptococcus neoformans; 60.1 µM (≈ 12.5 µg/mL) with Trichomonas vaginalis [2]; 120 µM (≈ 25 µg/mL) with Candida albicans [3]; 120 µM (≈ 25 µg/mL) in the data set on Candida albicans [4]; 120 µM (≈ 25 µg/mL) against Candida parapsilosis. The minimum inhibitory concentration (MIC) turned out to be 240 µM (≈ 50.1 µg/mL) in the data set on Trichomonas vaginalis [5]; 120 µM (≈ 25 µg/mL) against Candida albicans [6]; 60.1 µM (≈ 12.5 µg/mL) in the data set on Nakaseomyces glabratus; 120 µM (≈ 25 µg/mL) against Candida albicans [7]; 60.1 µM (≈ 12.5 µg/mL) in data set [8]; 60.1 µM (≈ 12.5 µg/mL) with Sporothrix schenckii. Also, the Ratio in the data set on Trichomonas vaginalis [11] is 1.3 - 11.2. In the data set with HeLa, this molecule came in with an IC50 greater than 5 mM. For the same molecule, the selectivity ratio was greater than 83 in [9] and greater than 20 in data set [10].

On to `CN(C)C(=S)SC(=S)N1CCN(c2ccccc2)CC1`, for which the minimum inhibitory concentration (MIC) against Candida albicans [1] is greater than 153 µM; against Cryptococcus neoformans, 76.7 µM (≈ 25 µg/mL); in the data set on Trichomonas vaginalis [2], 38.3 µM (≈ 12.5 µg/mL); against Candida albicans [3] it was greater than 153 µM; with Candida albicans [4] it was greater than 153 µM; in the data set on Candida parapsilosis, 76.7 µM (≈ 25 µg/mL). The minimum inhibitory concentration (MIC) is 76.7 µM (≈ 25 µg/mL) with Trichomonas vaginalis [5]; greater than 153 µM in the data set on Candida albicans [6]; greater than 153 µM against Nakaseomyces glabratus; 38.3 µM (≈ 12.5 µg/mL) against Candida albicans [7]; 76.7 µM (≈ 25 µg/mL) in [8]; 76.7 µM (≈ 25 µg/mL) with Sporothrix schenckii. In addition, the Ratio in the data set with Trichomonas vaginalis [11] was 1.3 - 9.5. For the same molecule, the IC50 in the data set on HeLa is 1.61 mM. Further, the selectivity ratio in data set [9] turned out to be 42; in [10] it was 21.

As to `OC(Cn1cncn1)(Cn1cncn1)c1ccc(F)cc1F` [FLUCONAZOLE], the minimal inhibitory concentration (MIC) turned out to be 1.63 µM (≈ 0.499 µg/mL) with Candida albicans [1]; 6.53 µM (≈ 2 µg/mL) with Cryptococcus neoformans; 0.39 µM (≈ 0.119 µg/mL) against Candida albicans [3]; 3.26 µM (≈ 0.998 µg/mL) against Candida albicans [4]; 6.53 µM (≈ 2 µg/mL) against Candida parapsilosis; 13.1 µM (≈ 4 µg/mL) against Nakaseomyces glabratus. Besides, the minimum inhibitory concentration (MIC) against Candida albicans [7] is 3.26 µM (≈ 0.998 µg/mL); in data set [8], greater than 105 µM; against Sporothrix schenckii, 6.53 µM (≈ 2 µg/mL).

Consider `CCCCSC(=S)N1CCN(C(=S)SC(=S)N(C)C)CC1`, for which the MIC with Candida albicans [1] was 32.7 µM (≈ 12.5 µg/mL); against Cryptococcus neoformans, 65.3 µM (≈ 24.9 µg/mL); in the data set with Trichomonas vaginalis [2], 262 µM (≈ 99.9 µg/mL); against Candida albicans [3], 131 µM (≈ 49.9 µg/mL); against Candida albicans [4] it was greater than 131 µM; against Candida parapsilosis, 8.16 µM (≈ 3.11 µg/mL). The minimal inhibitory concentration (MIC) with Trichomonas vaginalis [5] was determined as 654 µM (≈ 250 µg/mL); against Candida albicans [6] it was 131 µM (≈ 49.9 µg/mL); against Nakaseomyces glabratus it was 131 µM (≈ 49.9 µg/mL); against Candida albicans [7] it was 16.3 µM (≈ 6.23 µg/mL); in data set [8], 32.7 µM (≈ 12.5 µg/mL); against Sporothrix schenckii, 32.7 µM (≈ 12.5 µg/mL). The same molecule gave a 50% inhibitory concentration (IC50) in the data set on HeLa greater than 5 mM. Also, the figures for the selectivity ratio in data set [9] and in [10] were greater than 19 and greater than 7, respectively.

`CN(C)C(=S)SC(=S)N1CCOCC1`: the MIC against Candida albicans [1] was 100 µM (≈ 25 µg/mL); in the data set with Cryptococcus neoformans, 200 µM (≈ 50.1 µg/mL); in the data set with Trichomonas vaginalis [2], 100 µM (≈ 25 µg/mL); in the data set with Candida albicans [3], 50 µM (≈ 12.5 µg/mL); with Candida albicans [4], 25 µM (≈ 6.26 µg/mL); in the data set on Candida parapsilosis, 200 µM (≈ 50.1 µg/mL). Further, the minimum inhibitory concentration (MIC) was determined as 400 µM (≈ 100 µg/mL) in the data set on Trichomonas vaginalis [5]; 50 µM (≈ 12.5 µg/mL) with Candida albicans [6]; 100 µM (≈ 25 µg/mL) against Nakaseomyces glabratus; 200 µM (≈ 50.1 µg/mL) in the data set on Candida albicans [7]; 100 µM (≈ 25 µg/mL) in data set [8]; 100 µM (≈ 25 µg/mL) in the data set with Sporothrix schenckii. This molecule also displayed a concentration for half-maximal inhibition (IC50) in the data set with HeLa of 4 mM. In addition, the selectivity ratio in data set [9] came out at 40; in data set [10], 10.
